The record followed here is ChEMBL document CHEMBL1147714, “1,3,5-Trisubstituted aryls as highly selective PPARdelta agonists” (Bioorg Med Chem Lett, 2006).

The EC50 is the concentration at which the effect is half-maximal. A high value points to lower potency in that assay. The half-life is the time in which the quantity being followed falls by half. A word on the bioavailability: it is the share of a dose that reaches the circulation, judged against a reference dose that is usually intravenous. Lower therefore signals little systemic uptake. By Cmax is commonly meant the maximum level reached in the sampled fluid or tissue.

Bounds are passed on as bounds.

Series [1] concerns the target T1, Peroxisome proliferator-activated receptor gamma (Homo sapiens, UniProt P37231).
T1 sequence (P37231 whole entry): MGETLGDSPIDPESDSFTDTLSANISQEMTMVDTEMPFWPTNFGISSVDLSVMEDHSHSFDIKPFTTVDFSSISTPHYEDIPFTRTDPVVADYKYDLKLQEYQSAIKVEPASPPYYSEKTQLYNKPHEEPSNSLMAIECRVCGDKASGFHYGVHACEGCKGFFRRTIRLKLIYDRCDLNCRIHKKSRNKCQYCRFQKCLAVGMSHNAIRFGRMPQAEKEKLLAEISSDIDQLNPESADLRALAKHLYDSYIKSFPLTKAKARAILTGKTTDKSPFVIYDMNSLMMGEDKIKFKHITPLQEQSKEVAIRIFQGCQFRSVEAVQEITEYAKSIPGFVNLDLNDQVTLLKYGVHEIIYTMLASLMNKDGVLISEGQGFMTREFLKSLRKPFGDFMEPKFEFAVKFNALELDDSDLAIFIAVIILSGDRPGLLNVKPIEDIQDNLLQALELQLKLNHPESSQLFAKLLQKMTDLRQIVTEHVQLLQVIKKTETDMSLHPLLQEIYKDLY
As to the kind of experiment: Effect on human PPARgamma transactivation in 293T cells. It is filed as functional, cell-based.

Series [2] has as its target T2, Peroxisome proliferator-activated receptor alpha (Homo sapiens, UniProt Q07869).
T2 sequence (Q07869 whole entry): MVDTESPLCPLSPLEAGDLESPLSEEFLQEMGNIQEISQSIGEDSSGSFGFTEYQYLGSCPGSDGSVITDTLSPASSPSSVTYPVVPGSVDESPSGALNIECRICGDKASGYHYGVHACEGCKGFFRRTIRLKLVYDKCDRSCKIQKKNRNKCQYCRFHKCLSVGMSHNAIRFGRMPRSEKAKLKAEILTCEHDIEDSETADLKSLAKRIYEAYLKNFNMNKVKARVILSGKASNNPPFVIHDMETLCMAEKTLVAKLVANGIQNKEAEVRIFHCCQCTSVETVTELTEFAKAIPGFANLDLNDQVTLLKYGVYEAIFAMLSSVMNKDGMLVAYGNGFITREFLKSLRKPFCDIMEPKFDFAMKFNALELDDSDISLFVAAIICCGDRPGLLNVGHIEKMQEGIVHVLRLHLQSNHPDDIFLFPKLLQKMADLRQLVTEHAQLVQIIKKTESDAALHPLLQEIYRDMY
Nature of the series: Effect on human PPARalpha transactivation in 293T cells. It is filed as functional, cell-based. The gist of the method: (§1)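 293T cells transfected for 6 h (Fugene6) with a GAL4 DNA-binding domain–PPAR ligand-binding domain fusion plasmid and pG5-Luc reporter (5 GAL4-binding sites, TATA box, firefly luciferase). Compounds were then added at 1× final concentration in 1% DMSO for 18-20 h at 37 °C. Cells were lysed with Britelite for luciferase read-out.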

The target of series [3] is T3, Peroxisome proliferator-activated receptor delta (Homo sapiens, UniProt Q03181).
T3 sequence (Q03181 whole entry): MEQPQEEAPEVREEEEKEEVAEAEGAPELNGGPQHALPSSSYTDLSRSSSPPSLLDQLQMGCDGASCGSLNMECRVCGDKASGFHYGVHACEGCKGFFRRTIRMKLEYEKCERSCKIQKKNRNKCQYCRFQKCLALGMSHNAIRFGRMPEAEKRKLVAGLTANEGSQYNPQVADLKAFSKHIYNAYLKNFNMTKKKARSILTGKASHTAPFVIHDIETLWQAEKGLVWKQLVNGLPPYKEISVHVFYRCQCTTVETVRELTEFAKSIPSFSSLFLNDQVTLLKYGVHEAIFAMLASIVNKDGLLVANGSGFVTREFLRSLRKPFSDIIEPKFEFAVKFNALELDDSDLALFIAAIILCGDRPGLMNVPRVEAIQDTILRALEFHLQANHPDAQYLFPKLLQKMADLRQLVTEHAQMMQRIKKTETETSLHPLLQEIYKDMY
As to the kind of experiment: Effect on human PPARdelta transactivation in 293T cells. It is filed as functional, cell-based.

Series [4] is described as follows: Half life in mouse at 10 mg/kg, po. It is filed as ADME, organism-based. Further details: dose 10 mg/kg, route oral. The settings on record: in vivo. The gist of the method: (§2)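 Mice received a single oral dose of 10 mpk, given as a suspension in 0.5% CMC. Bioavailability, Cmax and half-life were obtained from this pharmacokinetic study.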
Series [5] has as its system Liver microsomes. As to the kind of experiment: Stability in rat liver microsome. It is filed as ADME.
Series [6] in a line: Bioavailability in mouse at 10 mg/kg, po. It is filed as ADME, organism-based. As to conditions: in vivo. The gist of the method:
as §2

In series [7] the test system is Liver microsomes. Nature of the series: Stability in human liver microsome. It is filed as ADME.
The species entered for another series is Mus musculus. As to the kind of experiment: Stability in mouse liver microsome. It is filed as ADME.
Series [8] can be described thus: Cmax in mouse at 10 mg/kg, po. It is filed as ADME, organism-based. On the set-up: dose 10 mg/kg, route oral. As to conditions: in vivo. The gist of the method: as §2
Series [9] concerns the target T4, Peroxisome proliferator-activated receptor gamma (Homo sapiens) (UniProt P37231).
T4 sequence (whole entry): T1 sequence (P37231 whole entry)
As to the kind of experiment: Effect on human PPARgamma transactivation in 293T cells relative to rosiglitazone. It is filed as functional, cell-based. The gist of the method:
as §1

In the case of `Cc1cc(OCc2cc(-c3ccc(C(F)(F)F)cc3)cc(-c3cccc(C(F)(F)F)c3)c2)ccc1OCC(=O)O`, the EC50 in series [1] was more than 10 µM; in [2], more than 10 µM; in series [3], 0.56 µM.
`CC(C)(Oc1ccc(OCc2cc(-c3ccc(C(F)(F)F)cc3)cc(-c3ccc(C(F)(F)F)cc3)c2)cc1)C(=O)O`: the figures for the 50% effective concentration (EC50) in series [1], in series [2] and in series [3] were 0.37 µM, 0.73 µM and 0.05 µM, respectively.
Turning to `O=C(O)Cc1ccc(SCc2cc(-c3ccc(C(F)(F)F)cc3)cc(-c3ccc(C(F)(F)F)cc3)c2)c(Cl)c1`, the EC50 in series [1] was more than 10 µM; in series [2], more than 10 µM; in series [3], 0.16 µM.
Turning to `Cc1cc(OCc2ccc(-c3ccc(C(F)(F)F)cc3)c(-c3ccc(C(F)(F)F)cc3)n2)ccc1OCC(=O)O`, the concentration giving a half-maximal response (EC50) in series [1], in [2] and in series [3] was more than 10 µM in each case.
In the case of `Cc1cc(OCc2cc(-c3ccc(Cl)cc3)cc(-c3ccc(Cl)cc3)c2)ccc1OCC(=O)O`, the EC50 was more than 10 µM in series [1], more than 10 µM in series [2] and 0.11 µM in [3].
Take `Cc1cc(OCc2cc(-c3ccc(C(F)(F)F)cc3)cc(-c3ccc(C(F)(F)F)cc3)c2)ccc1OCC(=O)O`: the half-life in [4] was 3 h. The Stability entry with Liver microsomes [5], in the series with Liver microsomes [7] and in the series filed under Mus musculus was “Stable” each time. In addition, the bioavailability in series [6] was more than 50%. Also, the EC50 in [1] is more than 10 µM; in series [2], more than 10 µM; in series [3], 0.01 µM. In [8], this compound yielded a Cmax of more than 4 µM.
As to `Cc1cc(OCc2cc(-c3ccc(N(C)C)cc3)cc(-c3ccc(N(C)C)cc3)c2)ccc1OCC(=O)O`, the 50% effective concentration (EC50) in [1] was more than 10 µM; in series [2], more than 10 µM; in series [3] it was 0.49 µM.
Regarding `Cc1cc(OCc2cc(-c3ccc(-c4ccccc4)cc3)cc(-c3ccc(C(F)(F)F)cc3)c2)ccc1OCC(=O)O`, the EC50 was more than 10 µM in series [1], more than 10 µM in [2] and 0.06 µM in [3].
With `COc1ccc(-c2cc(COc3ccc(OCC(=O)O)c(C)c3)cc(-c3ccc(C(F)(F)F)cc3)c2)cc1`, the concentration giving a half-maximal response (EC50) was more than 10 µM in [1], more than 10 µM in [2] and 0.07 µM in [3].
Turning to `COc1ccc(-c2cc(COc3ccc(OCC(=O)O)c(C)c3)nc(-c3ccc(OC)cc3)n2)cc1`, the concentration for a half-maximal effect (EC50) in [1] was more than 10 µM; in series [2], more than 10 µM; in series [3], 0.21 µM.
Turning to `Cc1cc(OCc2cc(-c3ccc(C(F)(F)F)cc3)nc(-c3ccc(C(F)(F)F)cc3)n2)ccc1OCC(=O)O`, the EC50 in series [1] is more than 10 µM; in series [2], more than 10 µM; in [3] it was 0.03 µM.
Take `COc1ccc(-c2cc(COc3ccc(OCC(=O)O)c(C)c3)cc(-c3ccc(OC)cc3)c2)cc1`: the EC50 in series [1] was more than 10 µM; in series [2], more than 10 µM; in series [3], 0.35 µM.
Turning to `O=C(O)COc1ccc(OCc2cc(-c3ccc(C(F)(F)F)cc3)cc(-c3ccc(C(F)(F)F)cc3)c2)cc1`, the EC50 in series [1] is more than 10 µM; in [2] it was 1.64 µM; in series [3], 0.11 µM.
In the case of `Cc1cc(OCc2cc(-c3ccc(OC(F)(F)F)cc3)nc(-c3ccc(OC(F)(F)F)cc3)n2)ccc1OCC(=O)O`, the half-life in series [4] was 3 h. Moreover, the Stability entry in the series on Liver microsomes [5], in the series with Liver microsomes [7] and in the series listed under Mus musculus was “Stable” in each case. In [6], this compound registered a bioavailability of more than 50%. For the same compound, the concentration for a half-maximal effect (EC50) is more than 10 µM in [1], more than 10 µM in series [2] and 0.04 µM in series [3]. Also, the maximum concentration (Cmax) in series [8] is more than 4 µM.
With `Cc1cc(OCC(=O)O)ccc1OCc1cc(-c2ccc(C(F)(F)F)cc2)cc(-c2ccc(C(F)(F)F)cc2)c1`, the concentration for a half-maximal effect (EC50) in series [1] was more than 10 µM; in series [2], 3.33 µM; in series [3] it was 0.07 µM.
The corresponding values for `Cc1cc(OCc2cc(-c3ccc(OC(F)(F)F)cc3)cc(-c3ccc(C(F)(F)F)cc3)c2)ccc1OCC(=O)O` are more than 10 µM, more than 10 µM and 0.06 µM.
Consider `Cc1cc(SCc2cc(-c3ccc(C(F)(F)F)cc3)cc(-c3ccc(C(F)(F)F)cc3)c2)ccc1OCC(=O)O`, for which the concentration giving a half-maximal response (EC50) in [1] was more than 10 µM; in series [2], more than 10 µM; in [3], 0.03 µM.
With `COc1ccc(-c2cc(-c3ccc(OC)cc3)nc(COc3ccc(OCC(=O)O)c(C)c3)n2)cc1`, the EC50 was more than 10 µM in series [1], more than 10 µM in series [2] and 0.11 µM in [3].
`Cc1cc(OCc2cc(-c3ccccc3)cc(-c3ccccc3)c2)ccc1OCC(=O)O` returned an Efficacy in [9] of 30%. The EC50 was 0.74 µM in series [1], more than 10 µM in series [2] and 0.56 µM in series [3].
As for `O=C(O)Cc1ccc(OCc2cc(-c3ccc(C(F)(F)F)cc3)cc(-c3ccc(C(F)(F)F)cc3)c2)c(Cl)c1`, the concentration for a half-maximal effect (EC50) in series [1] is more than 10 µM; in [2], more than 10 µM; in [3], 0.54 µM.
Turning to `Cc1cc(OCc2ccc(-c3ccc(OC(F)(F)F)cc3)c(-c3ccc(OC(F)(F)F)cc3)c2)ccc1OCC(=O)O`, the EC50 in series [1], in [2] and in series [3] was more than 10 µM in each case.
`Cc1cc(OCc2nc(-c3ccc(OC(F)(F)F)cc3)cc(-c3ccc(OC(F)(F)F)cc3)n2)ccc1OCC(=O)O`: the concentration giving a half-maximal response (EC50) in [1] was more than 10 µM; in [2], more than 10 µM; in series [3], 0.09 µM.
Regarding `Cc1cc(OCc2nc(-c3ccc(C(F)(F)F)cc3)cc(-c3ccc(C(F)(F)F)cc3)n2)ccc1OCC(=O)O`, the 50% effective concentration (EC50) in [1] is more than 10 µM; in [2], more than 10 µM; in [3], 0.04 µM.
Regarding `COc1ccc(-c2ccc(COc3ccc(OCC(=O)O)c(C)c3)cc2-c2ccc(OC)cc2)cc1`, the EC50 in series [1], in [2] and in series [3] was more than 10 µM throughout.
For the compound `Cc1cc(OCc2cc(-c3ccc(OC(F)(F)F)cc3)cc(-c3ccc(OC(F)(F)F)cc3)c2)ccc1OCC(=O)O`, the values for the EC50 in series [1], in series [2] and in [3] were more than 10 µM, more than 10 µM and 0.03 µM, respectively.
Take `Cc1ccc(-c2cc(COc3ccc(OCC(=O)O)c(C)c3)cc(-c3ccc(C(F)(F)F)cc3)c2)cc1`: the EC50 in [1] was more than 10 µM; in series [2], more than 10 µM; in [3], 0.07 µM.
In the case of `O=C(O)COc1ccc(OCc2cc(-c3ccccc3)cc(-c3ccccc3)c2)cc1`, the 50% effective concentration (EC50) in series [1] is 1.2 µM; in [2], more than 10 µM; in series [3], 0.97 µM.
